In ChEMBL document CHEMBL4354813, “Design, Synthesis, and Pharmacological Evaluation of Potent Positive Allosteric Modulators of the Glucagon-like Peptide-1 Receptor (GLP-1R)” (J Med Chem, 2020):
Calls of active or inactive are those of the source. The calls are words filed in the database; no cut-off is given here.

Experiments:
[1] = species: Rattus norvegicus; assay: Improvement in 10 nM GLP1(9-36)NH2-mediated glucose-stimulated insulin secretion in dispersed rat pancreatic islets at 10 uM incubated for 2 hrs under […] conditions by ELISA; assay type: functional
[2] = molecular target: T1, OATP1B1 (Homo sapiens, UniProt Q9Y6L6); assay: Substrate activity at human OATP1B1 expressed in HEK293 cells assessed as increase in compound uptake at 1 uM incubated up to 15 mins LC-MS/MS analysis relative to control relative to control; assay type: ADME, cell-based; settings: HEK293 cells expressing human OATP1B1, read-out: FC
T1 sequence (Q9Y6L6 whole entry): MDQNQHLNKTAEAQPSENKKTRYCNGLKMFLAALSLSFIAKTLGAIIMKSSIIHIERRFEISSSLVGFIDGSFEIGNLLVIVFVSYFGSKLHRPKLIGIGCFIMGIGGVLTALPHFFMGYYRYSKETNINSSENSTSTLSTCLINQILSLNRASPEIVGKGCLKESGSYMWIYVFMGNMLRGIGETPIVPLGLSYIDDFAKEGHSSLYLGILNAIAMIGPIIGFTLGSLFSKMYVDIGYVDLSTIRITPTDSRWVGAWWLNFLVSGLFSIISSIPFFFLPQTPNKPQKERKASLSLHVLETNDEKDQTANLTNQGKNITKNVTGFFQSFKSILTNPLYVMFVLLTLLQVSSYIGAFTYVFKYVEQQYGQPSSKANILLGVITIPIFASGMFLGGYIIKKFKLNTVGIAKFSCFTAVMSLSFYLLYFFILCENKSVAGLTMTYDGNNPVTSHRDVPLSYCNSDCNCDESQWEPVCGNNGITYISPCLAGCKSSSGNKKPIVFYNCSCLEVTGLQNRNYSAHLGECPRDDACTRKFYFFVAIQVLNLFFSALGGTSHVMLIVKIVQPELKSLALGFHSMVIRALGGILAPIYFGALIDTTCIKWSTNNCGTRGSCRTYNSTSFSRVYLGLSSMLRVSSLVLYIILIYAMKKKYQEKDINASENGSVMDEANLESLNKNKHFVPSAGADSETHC
Summary of the method: (§1)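 HEK-TR cells overexpressing hOATP1B1 or hOATP1B3, run in parallel with control HEK-TR cells, seeded at 1 x 10⁵ cells/well one day before. Time-dependent uptake of 1 μM compound in HBSS at 37 °C, quadruplicates. Uptake stopped with ice-cold buffer, cells washed, lysed and quantified by LC-MS/MS. Uptake ratio calculated against the control cells.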

[3] = molecular target: T2, OATP1B3 (Homo sapiens, UniProt Q9NPD5); assay: Substrate activity at human OATP1B3 expressed in HEK293 cells assessed as increase in compound uptake at 1 uM incubated up to 15 mins LC-MS/MS analysis relative to control relative to control; assay type: ADME, cell-based; settings: HEK293 cells expressing human OATP1B3, read-out: FC; summary of the method: as §1
T2 sequence (Q9NPD5 whole entry): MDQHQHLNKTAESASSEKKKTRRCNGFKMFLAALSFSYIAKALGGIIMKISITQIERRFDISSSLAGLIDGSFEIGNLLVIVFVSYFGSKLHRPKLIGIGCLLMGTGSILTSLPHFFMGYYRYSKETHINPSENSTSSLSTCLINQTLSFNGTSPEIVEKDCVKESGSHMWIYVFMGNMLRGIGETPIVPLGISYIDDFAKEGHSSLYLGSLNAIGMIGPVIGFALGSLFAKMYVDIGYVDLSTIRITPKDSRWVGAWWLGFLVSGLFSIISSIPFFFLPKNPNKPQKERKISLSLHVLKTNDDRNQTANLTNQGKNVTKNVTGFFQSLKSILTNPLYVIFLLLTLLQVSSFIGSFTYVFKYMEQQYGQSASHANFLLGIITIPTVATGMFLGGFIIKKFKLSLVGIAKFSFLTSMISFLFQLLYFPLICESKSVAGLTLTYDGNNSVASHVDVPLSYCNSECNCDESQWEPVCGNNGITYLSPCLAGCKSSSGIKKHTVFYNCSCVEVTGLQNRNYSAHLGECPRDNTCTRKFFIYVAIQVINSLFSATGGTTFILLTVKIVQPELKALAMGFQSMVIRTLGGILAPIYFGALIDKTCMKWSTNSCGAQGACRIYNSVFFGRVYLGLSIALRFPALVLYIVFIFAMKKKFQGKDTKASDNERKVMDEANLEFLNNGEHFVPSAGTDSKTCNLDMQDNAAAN

[4] = Chemical stability in pH 7.4 buffer; assay type: physicochemical
[5] = Clearance in Wistar rat at 3 mg/kg, iv administered as single dose treated 2 hrs after dosing with 40 mg/kg, po OATP/MRP2 inhibitor rifampicin and measured up to 24 hrs ESI-LC/MS-MS analysis; assay type: ADME, organism-based; settings: in vivo
Summary of the method: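 Male Wistar rats (n=3 per route) pretreated orally with rifampicin 40 mg/kg (0.6% methylcellulose, 0.5% Tween 80 in water) 2 h before compound, given 3 mg/kg i.v. in Glycoferol/Cremophor-water solution or 10 mg/kg p.o. wet-milled suspension. Plasma sampled up to 24 h; ESI-LC/MS-MS after acetonitrile precipitation (LOQ 1 ng/mL); noncompartmental analysis.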

[6] = Volume of distribution at steady state in Wistar rat at 3 mg/kg, iv administered as single dose measured up to 24 hrs ESI-LC/MS-MS analysis; settings: in vivo
[7] = species: Rattus norvegicus; assay: Inhibition of GLP1(9-36)NH2-mediated glucose-stimulated insulin secretion in dispersed rat pancreatic islets at 10 uM incubated for 2 hrs by ELISA; assay type: functional
Summary of the method: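 Dispersed islets from male Sprague Dawley rats (collagenase digestion, Histopaque purification, Accutase dispersal, cultured up to 4 days). Pre-incubated 1 h in Krebs-Ringer with 5.6 mM glucose, then 2 h at 37 °C with 15 mM glucose, ±10 nM GLP1(9-36)NH2, ±compound 10 µM, DMSO vehicle; insulin by HTRF ELISA as % of total, n-fold vs control; N≥9.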

Structure (SMILES)	Activity [1]	uptake ratio at 0.25 h, 1 µM [2]	uptake ratio at 0.25 h, 1 µM [3]	Stability [4]	clearance [5]	Vdss [6]	inhibition [7]
CC(C)(C)OC(=O)n1c2c(c3ccccc31)C[C@H]1C(=O)N3C[C@@H](CC(=O)O)C[C@H]3[C@@H]2N1C(=O)CC1CCC(F)(F)CC1	inactive	6 to 22	6 to 22	99%	19.2 mL/min/kg	2.29 L/kg	
CC(O)CCN1C[C@H]2c3c(c4ccccc4n3C(=O)OC(C)(C)C)C[C@@H](C1=O)N2C(=O)CC1CCC(F)(F)CC1 (some centres not stated)							Active
